Measurements from ChEMBL document CHEMBL2034830, “Pyrazole[3,4-e][1,4]thiazepin-7-one derivatives as a novel class of Farnesoid X Receptor (FXR) agonists” (Bioorg Med Chem, 2012).
Calls of active or inactive are those of the source. No cut-off for these calls is given here.

Columns and labels:
[1] = molecular target: T1, Bile acid receptor (Homo sapiens) (UniProt Q96RI1); assay: Induction of FXR-mediated upregulation of Bsep gene in human HepG2 cells after 18 hrs by qRT-PCR analysis; type: cell-based
T1 sequence (whole entry): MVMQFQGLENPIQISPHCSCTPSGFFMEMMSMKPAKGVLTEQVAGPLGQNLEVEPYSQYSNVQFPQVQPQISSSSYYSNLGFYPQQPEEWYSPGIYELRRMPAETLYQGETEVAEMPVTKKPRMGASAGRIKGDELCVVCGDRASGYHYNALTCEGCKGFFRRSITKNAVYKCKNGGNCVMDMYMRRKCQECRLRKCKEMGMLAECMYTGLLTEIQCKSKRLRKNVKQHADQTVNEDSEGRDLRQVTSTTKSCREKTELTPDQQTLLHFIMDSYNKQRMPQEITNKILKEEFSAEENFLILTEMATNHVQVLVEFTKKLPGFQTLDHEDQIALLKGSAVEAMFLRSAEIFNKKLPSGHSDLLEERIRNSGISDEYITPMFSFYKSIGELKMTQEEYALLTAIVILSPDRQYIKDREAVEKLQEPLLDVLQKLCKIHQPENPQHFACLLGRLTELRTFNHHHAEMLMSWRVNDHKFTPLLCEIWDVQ
Method in brief: (§1)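 HepG2 cells were stimulated for 18 h with increasing compound concentrations. Total RNA was random reverse-transcribed, and 10 ng template was run in SYBR Green real-time PCR with 0.3 μM of each primer. Cycling was 95 °C 3 min, then 45 cycles of 95 °C 10 s and 60 °C 30 s, in triplicate. Expression is given as ΔCT against an endogenous control, and relative expression as ΔΔCT.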

[2] = molecular target: T1, Bile acid receptor (Homo sapiens); assay: Induction of FXR-mediated upregulation of Ostbeta gene in human HepG2 cells after 18 hrs by qRT-PCR analysis relative to obeticholic acid; type: cell-based; method in brief: as §1
[3] = molecular target: T1, Bile acid receptor (Homo sapiens); assay: Induction of FXR-mediated down-regulation of Cyp7alpha1 gene in human HepG2 cells after 18 hrs by qRT-PCR analysis; type: cell-based; method in brief: as §1
[4] = molecular target: T1, Bile acid receptor (Homo sapiens); assay: Agonist activity at human GST-tagged FXR ligand binding domain assessed as recruitment of Src-1 peptide […] by AlphaScreen assay relative to 10 uM of CDCA
[5] = molecular target: T2, Bile acid receptor (Homo sapiens, UniProt Q96RI1); assay: Agonist activity at human GST-tagged FXR ligand binding domain assessed as recruitment of Src-1 peptide […] by AlphaScreen assay
T2 sequence (Q96RI1 whole entry): T1 sequence (whole entry)

Compound	Efficacy [4] [%]	EC50 ([5]; read-out: EC50) [µM]	further results
CCCc1ccccc1-n1nc(C)c2c1NC(=O)[C@H](C)S[C@@H]2c1ccc(Oc2ccccc2)cc1 (racemic)	240	1.1	Activity [1]: inactive; Activity [2]: Active; Activity [3]: Dose-dependent effect
COc1cc([C@H]2S[C@@H](C)C(=O)Nc3c2c(C)nn3-c2ccccc2C)ccc1Oc1ccccc1 (racemic)	130	1.9	–
Cc1nn(-c2ccccc2Cl)c2c1C(c1ccc(Oc3ccccc3)cc1)SC(C)C(=O)N2 (mixture of isomers)	57	2.7	–
Cc1nn(-c2ccccc2Br)c2c1C(c1ccc(Oc3ccccc3)cc1)SC(C)C(=O)N2 (mixture of isomers)	84	1.8	–
COc1ccc(-c2ccc([C@H]3S[C@@H](C)C(=O)Nc4c3c(C)nn4-c3ccccc3C)cc2)cc1 (racemic)	38	1.2	–
Cc1ccccc1-n1nc(C)c2c1NC(=O)[C@H](C)S[C@@H]2c1ccc(-c2cc3ccccc3o2)cc1 (racemic)	17	1.5	–
Cc1ccccc1-n1nc(C)c2c1NC(=O)[C@H](C)S[C@@H]2c1ccc(-c2cccs2)cc1 (racemic)	85	2.6	–
COc1ccc(C2SC(C)C(=O)Nc3c2c(C)nn3-c2ccccc2C)c(OC)c1 (configuration not stated)	63	10.5	–
Cc1nn(-c2ccccc2C(F)(F)F)c2c1C(c1ccc(Oc3ccccc3)cc1)SC(C)C(=O)N2 (racemic)	50	2	–
Cc1ccccc1-n1nc(C)c2c1NC(=O)[C@H](C)S[C@@H]2c1ccc(Oc2ccccc2C(=O)O)cc1 (racemic)	–	–	EC50 [5]: Not Active
Cc1nn(-c2ccccc2C(C)C)c2c1[C@@H](c1ccc(Oc3ccccc3)cc1)S[C@@H](C)C(=O)N2 (racemic)	174	1.9	–
CCOc1cccc(-c2ccc([C@H]3S[C@@H](C)C(=O)Nc4c3c(C)nn4-c3ccccc3C)cc2)c1 (racemic)	13	3.5	–
Cc1ccc(-n2nc(C)c3c2NC(=O)[C@H](C)S[C@@H]3c2ccc(Oc3ccccc3)cc2)cc1 (racemic)	11	3.4	–
Cc1ccccc1-n1nc(C)c2c1NC(=O)[C@H](C)S[C@@H]2c1ccc(Oc2cccc(C(=O)O)c2)cc1 (racemic)	–	–	EC50 [5]: Not Active
Cc1ccccc1-n1nc(C)c2c1NC(=O)[C@H](C)S[C@@H]2c1ccc(-c2ccccc2)cc1 (racemic)	24	0.99	–
Cc1cccc(-n2nc(C)c3c2NC(=O)[C@H](C)S[C@@H]3c2ccc(Oc3ccccc3)cc2)c1 (racemic)	22	2.4	–
Cc1ccccc1-n1nc(C)c2c1NC(=O)[C@H](C)S[C@@H]2c1ccc(OCc2ccccc2)cc1 (racemic)	–	–	EC50 [5]: Not Active
COc1cccc(Oc2ccc([C@H]3S[C@@H](C)C(=O)Nc4c3c(C)nn4-c3ccccc3C)cc2)c1 (racemic)	120	1.7	–

Compound	Efficacy [4] [%]	EC50 ([5]; read-out: EC50) [µM]	further results
COC(=O)c1ccc(-c2ccc([C@H]3S[C@@H](C)C(=O)Nc4c3c(C)nn4-c3ccccc3C)cc2)cc1 (racemic)	–	–	EC50 [5]: Not Active
Cc1nn(-c2ccccc2I)c2c1C(c1ccc(Oc3ccccc3)cc1)SC(C)C(=O)N2 (racemic)	130	1.3	–
Cc1ccccc1-n1nc(C)c2c1NC(=O)[C@H](C)S[C@@H]2c1ccc(-c2ccc(C(=O)O)cc2)cc1 (racemic)	–	–	EC50 [5]: Not Active
COc1cccc(-c2ccc([C@H]3S[C@@H](C)C(=O)Nc4c3c(C)nn4-c3ccccc3C)cc2)c1 (racemic)	41	1.8	–
Cc1nn(-c2ccccc2F)c2c1C(c1ccc(Oc3ccccc3)cc1)SC(C)C(=O)N2 (mixture of isomers)	72	3.9	–
Cc1ccccc1-n1nc(C)c2c1NC(=O)[C@H](C)S[C@@H]2c1ccc(-c2cccc(C(=O)O)c2)cc1 (racemic)	–	–	EC50 [5]: Not Active
COC(=O)c1cccc(-c2ccc([C@H]3S[C@@H](C)C(=O)Nc4c3c(C)nn4-c3ccccc3C)cc2)c1 (racemic)	–	–	EC50 [5]: Not Active
COc1ccccc1-c1ccc([C@H]2S[C@@H](C)C(=O)Nc3c2c(C)nn3-c2ccccc2C)cc1 (racemic)	50	1.1	–
Cc1ccccc1-n1nc(C)c2c1NC(=O)[C@H](C)S[C@@H]2c1ccc(-c2ccco2)cc1 (racemic)	32	3.6	–
COc1ccccc1-n1nc(C)c2c1NC(=O)[C@H](C)S[C@@H]2c1ccc(Oc2ccccc2)cc1 (racemic)	37	3.3	–
Cc1ccccc1-n1nc(C)c2c1NC(=O)[C@H](C)S[C@@H]2c1ccc(/C=C/c2ccccc2)cc1 (racemic)	–	–	EC50 [5]: Not Active
COc1ccccc1Oc1ccc([C@H]2S[C@@H](C)C(=O)Nc3c2c(C)nn3-c2ccccc2C)cc1 (racemic)	240	1.7	Activity [1]: inactive; Activity [2]: Active; Activity [3]: Dose-dependent effect
Cc1ccccc1-n1nc(C)c2c1NC(=O)[C@H](C)S[C@@H]2c1ccc(Oc2ccc(C(=O)O)cc2)cc1 (racemic)	–	–	EC50 [5]: Not Active
CCc1ccccc1-n1nc(C)c2c1NC(=O)[C@H](C)S[C@@H]2c1ccc(Oc2ccccc2)cc1 (racemic)	190	1.1	Activity [1]: Dose-dependent effect; Activity [2]: Active; Activity [3]: Dose-dependent effect
COc1ccc(Oc2ccc([C@H]3S[C@@H](C)C(=O)Nc4c3c(C)nn4-c3ccccc3C)cc2)cc1 (racemic)	70	2.2	–
Cc1ccccc1-n1nc(C)c2c1NC(=O)[C@H](C)S[C@@H]2c1ccc(Oc2ccccc2)cc1 (racemic)	118	1.3	–
Cc1ccccc1-n1nc(C)c2c1NC(=O)[C@H](C)S[C@@H]2c1ccc(-c2ccsc2)cc1 (racemic)	68	1.4	–
Cc1ccccc1-n1nc(C)c2c1NC(=O)[C@H](C)S[C@@H]2c1ccc(-c2ccoc2)cc1 (racemic)	40	3.5	–
